5 compounds from ChEMBL document CHEMBL1629439, “High-throughput identification of antibacterials against methicillin-resistant Staphylococcus aureus (MRSA) and the transglycosylase” (Bioorg Med Chem, 2010) can be followed below.

One assay has as its system Acinetobacter baumannii. As to the kind of experiment: Antimicrobial activity against Acinetobacter baumannii ATCC 49139 after 18 to 24 hrs by alamar blue assay. The note with it: Acinetobacter baumannii, ATCC 49139; read-out: MIC. Type of assay: functional. In short, it runs like this: (§1)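 Broth microdilution per NCCLS in Mueller-Hinton broth, 8-point twofold dilutions, 384-well format. Exponential-phase cells at 5 × 10^5 cells/ml incubated with compound 18–24 h at 37 °C, then 20% Alamar blue added and fluorescence read. MIC90 taken as the lowest concentration preventing at least 90% bacterial growth.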

The nature of assay [1]: Displacement of fluorescein-labeled moenomycin from transglycosylase in Escherichia coli ATCC […] assessed as inhibition of lipid II polymerization after 30 mins by fluorescence anisotropy binding assay. Set-up: species or system Staphylococcus aureus. In a few lines:
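Full-length bifunctional PBP (TGase) at 10 µg/ml mixed with 100 nM fluorescent moenomycin in 10 mM Tris, 100 mM NaCl, pH 8.0, in 1536-well plates. 1 µl of 1 mM compound stock added. 10 µM moenomycin and 2.5% DMSO served as positive and negative controls. After 30 min, drop in fluorescence anisotropy read. Ki derived from Kd and IC50. Same SA enzyme serves all S. aureus strains.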
(In fluorescence polarisation assays a small probe gives low polarisation when free and higher when bound to something large.)

Assay [2] has as its system Escherichia coli. As to the kind of experiment: Antimicrobial activity against Escherichia coli ATCC […] after 18 to 24 hrs by alamar blue assay. The following applies: Escherichia coli. The class given is functional. In a few lines: as §1
Assay [3] is described as follows: Inhibition of transglycosylase in Escherichia coli ATCC […] assessed as inhibition of NBD- labelled lipid II polymerization. In a few lines: (§2)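 100 µM NBD-labelled lipid II incubated 30 min with full-length PBP (EC, SA or Mtb) and 10 ng/µl N-acetylmuramidase in 50 mM Tris-HCl pH 8.0, 10 mM MgCl2, 0.1% Triton X-100, 10% DMSO, 15% MeOH. Supernatant run on anion-exchange HPLC with 20 mM–0.5 M ammonium acetate gradient. Inhibition calculated from substrate peak-area percentage. IC50 determined. S. aureus strains share one SA enzyme.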

In assay [4] the test system is Mycolicibacterium smegmatis. Kind of assay: Antimicrobial activity against Mycobacterium smegmatis BCRC 11565 after 18 to 24 hrs by alamar blue assay. Type of assay: functional. The following applies: Mycolicibacterium smegmatis, BCRC 11565. In a few lines:
as §1

In another assay the test system is Serratia marcescens. Kind of assay: Antimicrobial activity against Serratia marcescens ATCC 14756 after 18 to 24 hrs by alamar blue assay. Type of assay: functional. The note with it: Serratia marcescens, ATCC 14756; read-out: MIC. In short, it runs like this:
as §1
For orientation: Resazurin is reduced to fluorescent resorufin, in cell work by metabolically active cells.

Assay [5] has as its system Staphylococcus aureus. Kind of assay: Antimicrobial activity against methicillin-resistant Staphylococcus aureus isolate NTUH4722 after 18 to 24 hrs by alamar blue assay. The class given is functional. In a few lines:
(§3)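 Broth microdilution per NCCLS standard, Mueller-Hinton broth, 8-point twofold dilutions; exponentially growing cells at 5 10^5 cells/ml with compound, 18–24 h at 37 C; 20% Alamar blue added, fluorescence read; MIC90 taken as lowest concentration preventing at least 90% growth.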

For assay [6], the system named is Staphylococcus aureus. Kind of assay: Antimicrobial activity against oxacillin- and methicillin-resistant Staphylococcus aureus isolate Sa-OXA-R2 after 18 to 24 hrs by alamar blue assay. The class given is functional. In a few lines:
as §3

The subject of assay [7] is Staphylococcus aureus. Kind of assay: Antimicrobial activity against methicillin-resistant Staphylococcus aureus ATCC 33592 after 18 to 24 hrs by alamar blue assay. The class given is functional. The note with it: Staphylococcus aureus, ATCC 33592. In a few lines:
as §3

Assay [8] deals with Staphylococcus aureus. Kind of assay: Antimicrobial activity against wild-type Staphylococcus aureus ATCC 29213 after 18 to 24 hrs by alamar blue assay. The following applies: Staphylococcus aureus, ATCC 29213.
Another assay has as its system Pseudomonas aeruginosa. As to the kind of experiment: Antimicrobial activity against Pseudomonas aeruginosa ATCC 25619 after 18 to 24 hrs by alamar blue assay. The note with it: Pseudomonas aeruginosa, ATCC 25619; read-out: MIC. The class given is functional. In a few lines: as §1
Assay [9] has as its system Stenotrophomonas maltophilia. Kind of assay: Antimicrobial activity against Stenotrophomonas maltophilia ATCC 13637 after 18 to 24 hrs by alamar blue assay. The class given is functional. The following applies: Stenotrophomonas maltophilia, ATCC 13637; read-out: MIC. In short, it runs like this:
as §1

In the next assay the test system is Bacillus subtilis. As to the kind of experiment: Antimicrobial activity against Bacillus subtilis ATCC 23857 after 18 to 24 hrs by alamar blue assay. The class given is functional. In a few lines:
as §1

Assay [10] can be described thus: Inhibition of transglycosylase in Staphylococcus aureus isolate Sa-OXA-R2 assessed as inhibition of NBD- labelled lipid II polymerization. In a few lines: as §2
Assay [11] can be described thus: Inhibition of transglycosylase in Staphylococcus aureus isolate NTUH4722 assessed as inhibition of NBD- labelled lipid II polymerization. In short, it runs like this:
as §2

The nature of assay [12]: Displacement of fluorescein-labeled moenomycin from Mycobacterium tuberculosis transglycosylase assessed as inhibition of lipid II polymerization after 30 mins by fluorescence anisotropy binding assay. In a few lines:
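Full-length bifunctional PBP (10 µg/ml) with 100 nM fluorescein-labelled moenomycin in 10 mM Tris, 100 mM NaCl, pH 8.0; compound added from 1 mM stocks; 30 min incubation, anisotropy decrease read; 10 µM moenomycin and 2.5% DMSO controls. For dose series, Ki derived from probe Kd and IC50.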

Assay [13] in a line: Inhibition of transglycosylase in Staphylococcus aureus ATCC 29213 assessed as inhibition of NBD- labelled lipid II polymerization. In a few lines:
as §2

A short description of assay [14]: Inhibition of transglycosylase in Staphylococcus aureus ATCC 33592 assessed as inhibition of NBD- labelled lipid II polymerization. In short, it runs like this: as §2
Assay [15] is described as follows: Inhibition of Mycobacterium tuberculosis transglycosylase assessed as inhibition of NBD- labelled lipid II polymerization. In short, it runs like this: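 Full-length PBP incubated 30 min with 100 µM NBD-labelled lipid II, 10 ng/µl N-acetylmuramidase in 50 mM Tris-HCl pH 8.0, 10 mM MgCl2, 0.1% Triton X-100, 10% DMSO, 15% MeOH; supernatant on anion-exchange HPLC, ammonium acetate gradient (20 mM–0.5 M); inhibition from substrate peak area percentage.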

The nature of assay [16]: Inhibition of transglycosylase assessed as inhibition of NBD- labelled lipid II polymerization. In short, it runs like this: as §2
In assay [17] the test system is Escherichia coli. Kind of assay: Displacement of fluorescein-labeled moenomycin from transglycosylase in Escherichia coli ATCC […] assessed as inhibition of lipid II polymerization at 100 uM after 30 mins by fluorescence anisotropy binding assay.

In brackets after ≈: the same amount, converted by molar mass. Activity calls are given as the source filed them. Where only a bound is given, the exact number is not on record here.

Usually MIC stands for the smallest concentration in the dilution series that meets the test's criterion for growth inhibition. As usually defined, the Ki is a measure of affinity in units of concentration, obtained from inhibition or displacement. By MIC90 is commonly meant the lowest concentration that inhibits either 90% of growth or 90% of the strains tested, depending on the study. Low values mean greater potency, high ones weaker potency. A word on the IC50: it is the concentration that gives 50% inhibition. Regarding `CCc1ccc2oc(-c3cccc(NC(=O)c4ccc([N+](=O)[O-])o4)c3)nc2c1`, the MIC with Acinetobacter baumannii worked out at 12 µg/mL (≈ 31.8 µM); with Serratia marcescens, 32 µg/mL (≈ 84.8 µM); in the assay with Pseudomonas aeruginosa, 128 µg/mL (≈ 339 µM); in [9], 32 µg/mL (≈ 84.8 µM); against Bacillus subtilis, 0.06 µg/mL (≈ 0.159 µM). In [1], the Ki is 98 µM. Also, the MIC90 in the assay on Escherichia coli [2] is greater than 512 µM; in assay [4], 0.5 µM (≈ 0.189 µg/mL); in the assay with Staphylococcus aureus [5], 1 µM (≈ 0.377 µg/mL); in the assay on Staphylococcus aureus [6], 1 µM (≈ 0.377 µg/mL); against Staphylococcus aureus [7] it was 0.5 µM (≈ 0.189 µg/mL); in the assay with Staphylococcus aureus [8], 1 µM (≈ 0.377 µg/mL). For the same compound, in assay [3], the IC50 came to 30.3 µM.

`C=C(C/C=C(\C)CCC=C(C)C)CCC(C)(C)/C=C/CC/C(C)=C/CO[C@@H](COP(=O)(O)O[C@H]1O[C@H](C(N)=O)[C@@](C)(O)[C@H](OC(N)=O)[C@H]1O[C@@H]1O[C@H](CO[C@@H]2O[C@H](CO)[C@@H](O)[C@H](O)[C@H]2O)[C@@H](O[C@@H]2O[C@H](C)[C@@H](O[C@@H]3O[C@H](C(=O)NC4=C(O)CCC4=O)[C@H](O)[C@H](O)[C@H]3O)[C@H](O)[C@H]2NC(C)=O)[C@H](O)[C@H]1NC(C)=O)C(=O)O` [MOENOMYCIN A]: the 50% inhibitory concentration (IC50) in [10] worked out at 0.034 µM; in [11] it was 0.034 µM; in assay [3] it was 0.028 µM; in [13], 0.034 µM; in assay [14], 0.034 µM; in assay [15], 0.05 µM. Also, the Ki in assay [1] was 1.1 µM; in [12], 9.8 µM. Also, the MIC90 against Escherichia coli [2] came to 160 µM (≈ 253 µg/mL); in assay [4], 2.5 µM (≈ 3.96 µg/mL); in the assay on Staphylococcus aureus [5] it was 33 µM (≈ 52.2 µg/mL); in the assay with Staphylococcus aureus [6], 33 µM (≈ 52.2 µg/mL); against Staphylococcus aureus [7], 11 µM (≈ 17.4 µg/mL); with Staphylococcus aureus [8], 3 µM (≈ 4.75 µg/mL).

One may read the IC90 as the concentration needed for an effect of 90%. With `Cc1ccc(C(C)C)c(Oc2ccccc2NC(=O)c2cc(I)cc(I)c2O)c1`, the IC50 in assay [10] came out at 27.8 µM; in [11], 27.8 µM; in assay [3], 7.2 µM; in assay [13] it was 27.8 µM; in assay [14], 27.8 µM. In addition, the MIC in the assay with Acinetobacter baumannii is 16 µg/mL (≈ 26.1 µM); in the assay with Serratia marcescens, 16 µg/mL (≈ 26.1 µM); in the assay on Pseudomonas aeruginosa, 16 µg/mL (≈ 26.1 µM); in [9], 16 µg/mL (≈ 26.1 µM); in the assay on Bacillus subtilis it was less than 0.03 µg/mL. For the same compound, the Ki in assay [1] worked out at 98 µM. Moreover, the MIC90 in the assay with Escherichia coli [2] is greater than 512 µM; in assay [4], 13 µM (≈ 7.97 µg/mL); against Staphylococcus aureus [5] it was 1.6 µM (≈ 0.981 µg/mL); in the assay on Staphylococcus aureus [6] it was 13 µM (≈ 7.97 µg/mL); against Staphylococcus aureus [7], 3.3 µM (≈ 2.02 µg/mL); in the assay with Staphylococcus aureus [8], 6.5 µM (≈ 3.99 µg/mL). Besides, in assay [16], the IC90 is less than 25 µM.

Regarding `Cc1ccc(C(C)C)c(Oc2cc(Cl)ccc2NC(=O)c2cc(Br)cc(Br)c2O)c1`, the IC50 in [10] was 19.6 µM; in [11], 19.6 µM; in [3], 2.7 µM; in assay [13] it was 19.6 µM; in assay [14] it was 19.6 µM. The MIC was 16 µg/mL (≈ 28.9 µM) in the assay on Acinetobacter baumannii; 16 µg/mL (≈ 28.9 µM) in the assay on Serratia marcescens; 16 µg/mL (≈ 28.9 µM) in the assay with Pseudomonas aeruginosa; 16 µg/mL (≈ 28.9 µM) in [9]; less than 0.03 µg/mL against Bacillus subtilis. In addition, the MIC90 against Escherichia coli [2] is greater than 512 µM; in assay [4], 3.6 µM (≈ 1.99 µg/mL); in the assay on Staphylococcus aureus [5], 1.8 µM (≈ 0.997 µg/mL); with Staphylococcus aureus [6], 0.45 µM (≈ 0.249 µg/mL); in the assay with Staphylococcus aureus [7], 1.8 µM (≈ 0.997 µg/mL); with Staphylococcus aureus [8], 1.8 µM (≈ 0.997 µg/mL). Also, the IC90 in assay [16] is less than 25 µM. Further, the result in the assay with Escherichia coli [17] was inactive.

With `O=C(c1ccc(Cl)cc1)c1ccc(Oc2ccc(Cl)cc2)c(NC(=O)c2cc(I)cc(I)c2O)c1`, the IC50 in assay [10] came out at 9.3 µM; in assay [11] it was 9.3 µM; in assay [3], 2.1 µM; in [13], 9.3 µM; in assay [14] it was 9.3 µM. Further, the MIC with Acinetobacter baumannii was 16 µg/mL (≈ 21.9 µM); in the assay with Serratia marcescens, 16 µg/mL (≈ 21.9 µM); with Pseudomonas aeruginosa, 16 µg/mL (≈ 21.9 µM); in assay [9] it was 16 µg/mL (≈ 21.9 µM); in the assay on Bacillus subtilis it was less than 0.03 µg/mL. For the same compound, in assay [1], the Ki was 68 µM. The MIC90 was greater than 512 µM in the assay with Escherichia coli [2]; 44 µM (≈ 32.1 µg/mL) in assay [4]; 11 µM (≈ 8.03 µg/mL) in the assay on Staphylococcus aureus [5]; 11 µM (≈ 8.03 µg/mL) in the assay with Staphylococcus aureus [6]; 5.5 µM (≈ 4.02 µg/mL) against Staphylococcus aureus [7]; 11 µM (≈ 8.03 µg/mL) with Staphylococcus aureus [8]. For the same compound, the IC90 in assay [16] was less than 25 µM.
